Bioassay records: PubChem, Broad Institute
An excerpt weighted towards active compounds, which were near 2.2% of everything screened.
S100A4 MyoIIA – S100A4-myosin IIA interaction inhibition | 360,000 compounds, 0.14% hits | P26447 | S100A4/TAMRA-MyoIIA peptide fluorescence polarization | inhibition, % at 10.7 µM;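 active = mean inhibition of at least 70% across replicates, with every replicate also reaching that level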
Target sequence (P26447 whole entry, looked up): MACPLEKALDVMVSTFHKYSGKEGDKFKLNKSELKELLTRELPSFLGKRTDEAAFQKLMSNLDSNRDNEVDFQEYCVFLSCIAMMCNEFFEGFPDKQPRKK
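Material: S100A4 monomer protein / Buffer or medium: 50 mM HEPES pH 7.2, 10 mM CaCl2, 100 mM KCl / Times: 5 min incubation before reading / Benchmarks: neutral control DMSO, positive control TFP / Reagent: labelled myosin peptide probe, 5 nM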
FGF22 binding-1 – FGF22 (human) thermal shift binding. Q9HCT0. recombinant FGF22 thermal shift, SYPRO orange fluorescence; percent of sucrose octasulfate shift, DMSO zero. activity (Tm shift, normalised), % at 9.99 µM. 340,000 compounds, 1.5% hits. AID 651658;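 active = mean Tm shift, scaled 0 neutral to 100 positive control, at about 1.3% or above, every replicate too, limit read from the data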
Target sequence (Q9HCT0 whole entry, looked up): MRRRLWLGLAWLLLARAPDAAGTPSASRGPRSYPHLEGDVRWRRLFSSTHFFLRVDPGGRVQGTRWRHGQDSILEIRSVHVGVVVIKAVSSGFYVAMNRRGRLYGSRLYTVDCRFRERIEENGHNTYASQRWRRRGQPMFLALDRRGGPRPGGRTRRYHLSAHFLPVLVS
dFosB activator – mouse delta FosB homodimer activation; activation, % at 25 µM; AID 493131; P13346; purified delta FosB, TAMRA-CDK5 oligo fluorescence polarization; percent of positive-control signal above neutral wells; 340,000 compounds, 0.99% hits;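 active = mean activation above about 17%, with every replicate also reaching it, limit read from the data, passing the limit was not always enough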
F508del corr – CFTR F508del correction in bronchial cells; activity (quench increase), % at 7.58 µM; CFBE cells, YFP halide quenching; stimulated with forskolin plus potentiator P3; % fluorescence drop versus neutral controls; 350,000 compounds, 0.36% hits;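 active = mean added fluorescence quench of at least 8% versus neutral control, with both replicates also reaching 8%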;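 note: cells transiently co-express mutant CFTR-F508del with the halide-sensitive YFP; corrector assay measuring rescue of mutant channel to the surface after 24 h compound exposure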
FGF22 binding-2 – FGF22 (human) binding in thermal shift; shares compounds with FGF22 binding-1; recombinant FGF22 thermal shift, SYPRO orange fluorescence; thermal shift activity, °C (ΔTm) at 38 µM; 1,000 compounds, 2% hits; AID 720646;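 active = fitted rise in melting shift crosses a set limit at or below the top valid dose tested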
TSA no protein – shows thermal shift signal without protein, FGF22 counter-screen; shares compounds with FGF22 binding-1; compound-only SYPRO orange thermal shift counter-screen, no protein; AC50, µM (series often up to 38 µM); 1,000 compounds, 2% hits; AID 743019;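 active = rising signal whose fitted curve reaches the 0.54 level within the top valid dose, showing a melting point, actives reach about 13 µM in these data; inactive = the rest, including activity in the opposite direction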; note: value is where the raw curve crosses a fixed level and not half-maximal
Numbers stand for hits; 0 = inactive; - = not tested or not shown.

SMILES	S100A4 MyoIIA	FGF22 binding-1	dFosB activator	F508del corr	FGF22 binding-2	TSA no protein
Cc1ccc2nc(-c3ccc(NC(=O)COCC(=O)O)cc3)sc2c1	0	23	0	0	0	0
C[C@H]1CN([C@@H](C)CO)C(=O)c2cc(NS(=O)(=O)c3ccc(Cl)cc3)ccc2O[C@@H]1CN(C)C(=O)Nc1ccc2c(c1)OCO2	0	2.5	-	0	0	0
Cc1noc(C)c1S(=O)(=O)N(C)C[C@@H]1OCCCC[C@H](C)Oc2ccc(NC(=O)Nc3ccc(F)cc3)cc2C(=O)N([C@H](C)CO)C[C@@H]1C	0	0	-	0	-	-
O=S(=O)(Nc1cccc(-n2cnnn2)c1)c1ccc(Cl)cc1	0	1.7	0	0	0	0
COc1cc(C(=O)NCC2CCCO2)ccc1OCc1ccc(Cl)cc1Cl (configuration not stated)	0	0	0	0	-	-
O=C(Nc1ccc2c(c1)[C@@H]1C[C@H](CC(=O)N3CCc4ccccc4C3)O[C@H](CO)[C@@H]1O2)NC1CCCC1	0	0	-	0	-	-
COc1ccc2c3c([nH]c2c1)[C@@H](CO)N(C(=O)c1ccccn1)CC31CN(C(=O)C2CC2)C1	0	0	-	0	-	-
Cc1ccccc1-c1ccc([C@H]2[C@H]3CN(C(=O)NC4CCCC4)CC(=O)N3[C@H]2CO)cc1	0	0	-	0	-	-
O=C(COc1ccc(S(=O)(=O)Nc2ccccc2)cc1)NCc1ccncc1	0	14	0	0	0	0
COc1ccc(S(=O)(=O)NCCc2ccc(F)cc2)cc1	-	-	0	-	-	-
COC(=O)c1cn(NC(=O)Cc2ccccc2OC)c(=O)c2ccccc12	0	2.1	0	0	0	0
COc1cccc(C(=O)Nc2ccc3c(c2)C(=O)N(C)[C@@H]2CC[C@@H](CC(=O)NCCCN4CCOCC4)O[C@H]2CO3)c1	0	0	-	-	-	-
O=C(NNC(=O)c1ccccc1O)c1ccc(NS(=O)(=O)c2ccc(F)c(F)c2)cc1	0	1.8	0	0	0	0
Cc1ccc(S(=O)(=O)N(C)C[C@@H]2Oc3ccc(NC(=O)Cn4cnnn4)cc3C(=O)N([C@H](C)CO)C[C@@H]2C)cc1	0	0	-	0	-	-
C[C@H](CO)N1C[C@H](C)[C@@H](CN(C)C(=O)Nc2ccc3c(c2)OCO3)Oc2c(NC(=O)c3cnccn3)cccc2C1=O	0	6.3	-	0	0	0
C[C@@H]1CN([C@@H](C)CO)C(=O)c2cc(NC(=O)C3CC3)ccc2O[C@@H]1CN(C)C(=O)Nc1ccc2c(c1)OCO2	0	2.4	-	0	0	0
CN(C)C(=O)COC(=O)c1ccccc1OCC(=O)Nc1ccc(SC(F)F)cc1	-	-	0	-	-	-
Cc1ccc(S(=O)(=O)Nc2ccc3c(c2)CC(=O)N([C@H](C)CO)C[C@H](C)[C@@H](CN(C)Cc2ccc(Cl)c(Cl)c2)O3)cc1	0	0	-	0	-	-
Cc1noc(C)c1NC(=O)N[C@@H]1C=C[C@H](CC(=O)Nc2ccc(-c3ccccc3)cc2)O[C@@H]1CO	0	1.9	-	0	0	0
C[C@H](CO)N1C[C@H](C)[C@@H](CN(C)C)Oc2ccc(NC(=O)Cn3cnnn3)cc2C1=O	0	0	-	0	-	-
CC(C)C#Cc1cnc2c(c1)C(=O)N([C@@H](C)CO)C[C@H](C)[C@H](CN(C)C(=O)c1cnccn1)O2	0	1.3	-	0	0	0
O=C(NCC1CC1)[C@H]1[C@H](CO)[C@H]2Cn3c(ccc(C4=CCCC4)c3=O)[C@@H]1N2C(=O)C1CC1	0	0	-	0	-	-
Cc1cccc(NC(=O)Nc2ccc(S(N)(=O)=O)cc2)c1	0	1.7	-	0	0	11µM
CN(C)C(=O)C[C@H]1C=C[C@@H](NS(=O)(=O)c2ccccc2)[C@H](CO)O1	0	0	-	0	-	-
N#CC(C#N)=C1NC(N)=C(C#N)C(c2ccccc2)=C1C#N	0	2.1	0	0	0	0
COc1ccc(NC(=O)CN(C)C(=O)c2cn(-c3ccccc3)nc2-c2cccnc2)cc1	0	2.4	0	0	0	0
COCC#Cc1cnc2c(c1)C(=O)N([C@H](C)CO)C[C@H](C)[C@H](CN(C)C(=O)c1cnccn1)O2	0	3.2	-	0	0	0
O=C(CCNC(=O)c1ccccc1Cl)Nc1nc2ccc(F)cc2s1	0	2.7	0	0	0	0
COc1ccc(NS(=O)(=O)c2ccc(Cl)c(N)c2)cc1Br	0	1.3	0	0	0	0
